Data published in ChEMBL document CHEMBL1208662, “Antimicrobial activity and a SAR study of some novel benzimidazole derivatives bearing hydrazone moiety” (Eur J Med Chem, 2010).
≈ marks a conversion by molar mass, not a printed value.

Tested on: Nakaseomyces glabratus
Experiment: Antimicrobial activity against Candida glabrata by broth microdilution method
Type: functional
Conditions: not given
Summary of the method: (§1)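 Yeasts grown overnight at 35 ± 1 °C in Sabouraud dextrose broth. Tested by CLSI M7-A7 broth microdilution in Sabouraud dextrose broth, pH 7, two-fold serial dilutions 800 down to 1.5625 μg/mL of DMSO-dissolved compound. DMSO-only control. Inoculum matched to McFarland 0.5, final 0.5-2.5 × 10^5 cfu/mL. MIC is last well without growth, µg/mL. Duplicate readings. Ketoconazole reference.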

With `O=C(N/N=C/c1ccc(Cl)cc1)c1ccc(-c2nc3ccccc3[nH]2)cc1` as the molecule, how does the MIC read?
The MIC was 50 µg/mL (≈ 133 µM).

Which MIC does the source give for `O=C(N/N=C/c1ccc(Br)cc1)c1ccc(-c2nc3ccccc3[nH]2)cc1` here?
Its MIC is 100 µg/mL (≈ 239 µM).

For `O=C(N/N=C/c1ccc(F)cc1)c1ccc(-c2nc3ccccc3[nH]2)cc1`, which MIC is on record?
The MIC was 100 µg/mL (≈ 279 µM).

Which MIC does the source give for `Cc1ccc(/C=N/NC(=O)c2ccc(-c3nc4ccccc4[nH]3)cc2)cc1` here?
The MIC was 100 µg/mL (≈ 282 µM).

Tested on: Pseudomonas aeruginosa
Experiment: Antimicrobial activity against Pseudomonas aeruginosa by broth microdilution method
Type: functional
Conditions: not given
Summary of the method: (§2)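 CLSI M7-A7 broth microdilution, two-fold serial dilutions 800 down to 1.5625 μg/mL in Mueller–Hinton broth, pH 7. Compounds dissolved in DMSO; DMSO-only solvent control. Overnight cultures at 35 ± 1 °C, inoculum matched to McFarland 0.5, final 0.5-2.5 × 10^5 cfu/mL. MIC taken as last well without growth, µg/mL. Run twice. Chloramphenicol reference.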

With `O=C(N/N=C/c1ccc(Cl)cc1)c1ccc(-c2nc3ccccc3[nH]2)cc1` as the molecule, how does the MIC read?
Its MIC is 25 µg/mL (≈ 66.7 µM).

For `O=C(N/N=C/c1ccc(Br)cc1)c1ccc(-c2nc3ccccc3[nH]2)cc1`, which MIC is on record?
Its MIC is 25 µg/mL (≈ 59.6 µM).

For `O=C(N/N=C/c1ccc(F)cc1)c1ccc(-c2nc3ccccc3[nH]2)cc1`, which MIC is on record?
Its MIC is 50 µg/mL (≈ 140 µM).

For `Cc1ccc(/C=N/NC(=O)c2ccc(-c3nc4ccccc4[nH]3)cc2)cc1`, which MIC is on record?
Its MIC is 50 µg/mL (≈ 141 µM).

Tested on: Escherichia coli
Experiment: Antimicrobial activity against Escherichia coli 25922 by broth microdilution method
Type: functional
Conditions: not given
Summary of the method: as §2

With `O=C(N/N=C/c1ccc(Cl)cc1)c1ccc(-c2nc3ccccc3[nH]2)cc1` as the molecule, how does the MIC read?
Its MIC is 100 µg/mL (≈ 267 µM).

With `O=C(N/N=C/c1ccc(Br)cc1)c1ccc(-c2nc3ccccc3[nH]2)cc1` as the molecule, how does the MIC read?
The MIC was 50 µg/mL (≈ 119 µM).

With `O=C(N/N=C/c1ccc(F)cc1)c1ccc(-c2nc3ccccc3[nH]2)cc1` as the molecule, how does the MIC read?
The MIC was 50 µg/mL (≈ 140 µM).

Which MIC does the source give for `Cc1ccc(/C=N/NC(=O)c2ccc(-c3nc4ccccc4[nH]3)cc2)cc1` here?
The MIC was 100 µg/mL (≈ 282 µM).

Tested on: not listed separately
Experiment: Toxicity in Artemia salina after 24 hrs
Type: organism-based
Conditions: in vivo

Which LC50 at 24 h does the source give for `O=C(N/N=C/c1ccc(Cl)cc1)c1ccc(-c2nc3ccccc3[nH]2)cc1` here?
The LC50 at 24 h was greater than 1000 µg/mL.

With `O=C(N/N=C/c1ccc(Br)cc1)c1ccc(-c2nc3ccccc3[nH]2)cc1` as the molecule, how does the LC50 at 24 h read?
Its LC50 at 24 h is greater than 1000 µg/mL.

Which LC50 at 24 h does the source give for `Cc1ccc(/C=N/NC(=O)c2ccc(-c3nc4ccccc4[nH]3)cc2)cc1` here?
The LC50 at 24 h was greater than 1000 µg/mL.

Tested on: Candida tropicalis
Experiment: Antimicrobial activity against Candida tropicalis by broth microdilution method
Type: functional
Conditions: not given
Summary of the method: as §1

For `O=C(N/N=C/c1ccc(Cl)cc1)c1ccc(-c2nc3ccccc3[nH]2)cc1`, which MIC is on record?
The MIC was 50 µg/mL (≈ 133 µM).

With `O=C(N/N=C/c1ccc(Br)cc1)c1ccc(-c2nc3ccccc3[nH]2)cc1` as the molecule, how does the MIC read?
Its MIC is 50 µg/mL (≈ 119 µM).

Which MIC does the source give for `O=C(N/N=C/c1ccc(F)cc1)c1ccc(-c2nc3ccccc3[nH]2)cc1` here?
Its MIC is 50 µg/mL (≈ 140 µM).

For `Cc1ccc(/C=N/NC(=O)c2ccc(-c3nc4ccccc4[nH]3)cc2)cc1`, which MIC is on record?
Its MIC is 100 µg/mL (≈ 282 µM).

Tested on: Listeria monocytogenes
Experiment: Antimicrobial activity against Listeria monocytogenes by broth microdilution method
Type: functional
Conditions: not given
Summary of the method: as §2

With `O=C(N/N=C/c1ccc(Cl)cc1)c1ccc(-c2nc3ccccc3[nH]2)cc1` as the molecule, how does the MIC read?
The MIC was 100 µg/mL (≈ 267 µM).

Which MIC does the source give for `O=C(N/N=C/c1ccc(Br)cc1)c1ccc(-c2nc3ccccc3[nH]2)cc1` here?
Its MIC is 200 µg/mL (≈ 477 µM).

With `O=C(N/N=C/c1ccc(F)cc1)c1ccc(-c2nc3ccccc3[nH]2)cc1` as the molecule, how does the MIC read?
The MIC was 200 µg/mL (≈ 558 µM).

For `Cc1ccc(/C=N/NC(=O)c2ccc(-c3nc4ccccc4[nH]3)cc2)cc1`, which MIC is on record?
Its MIC is 200 µg/mL (≈ 564 µM).

Tested on: Staphylococcus aureus
Experiment: Antimicrobial activity against Staphylococcus aureus by broth microdilution method
Type: functional
Conditions: not given
Summary of the method: as §2

With `O=C(N/N=C/c1ccc(Cl)cc1)c1ccc(-c2nc3ccccc3[nH]2)cc1` as the molecule, how does the MIC read?
The MIC was 12.5 µg/mL (≈ 33.3 µM).

Which MIC does the source give for `O=C(N/N=C/c1ccc(Br)cc1)c1ccc(-c2nc3ccccc3[nH]2)cc1` here?
Its MIC is 25 µg/mL (≈ 59.6 µM).

For `O=C(N/N=C/c1ccc(F)cc1)c1ccc(-c2nc3ccccc3[nH]2)cc1`, which MIC is on record?
The MIC was 50 µg/mL (≈ 140 µM).

Which MIC does the source give for `Cc1ccc(/C=N/NC(=O)c2ccc(-c3nc4ccccc4[nH]3)cc2)cc1` here?
Its MIC is 25 µg/mL (≈ 70.5 µM).

Tested on: Candida albicans
Experiment: Antimicrobial activity against Candida albicans by broth microdilution method
Type: functional
Conditions: not given
Summary of the method: as §1

With `O=C(N/N=C/c1ccc(Cl)cc1)c1ccc(-c2nc3ccccc3[nH]2)cc1` as the molecule, how does the MIC read?
The MIC was 50 µg/mL (≈ 133 µM).

For `O=C(N/N=C/c1ccc(Br)cc1)c1ccc(-c2nc3ccccc3[nH]2)cc1`, which MIC is on record?
The MIC was 100 µg/mL (≈ 239 µM).

With `O=C(N/N=C/c1ccc(F)cc1)c1ccc(-c2nc3ccccc3[nH]2)cc1` as the molecule, how does the MIC read?
The MIC was 100 µg/mL (≈ 279 µM).

For `Cc1ccc(/C=N/NC(=O)c2ccc(-c3nc4ccccc4[nH]3)cc2)cc1`, which MIC is on record?
Its MIC is 100 µg/mL (≈ 282 µM).

Tested on: Klebsiella pneumoniae
Experiment: Antimicrobial activity against Klebsiella pneumoniae by broth microdilution method
Type: functional
Conditions: not given
Summary of the method: as §2

With `O=C(N/N=C/c1ccc(Cl)cc1)c1ccc(-c2nc3ccccc3[nH]2)cc1` as the molecule, how does the MIC read?
The MIC was 12.5 µg/mL (≈ 33.3 µM).

With `O=C(N/N=C/c1ccc(Br)cc1)c1ccc(-c2nc3ccccc3[nH]2)cc1` as the molecule, how does the MIC read?
Its MIC is 12.5 µg/mL (≈ 29.8 µM).

With `O=C(N/N=C/c1ccc(F)cc1)c1ccc(-c2nc3ccccc3[nH]2)cc1` as the molecule, how does the MIC read?
The MIC was 25 µg/mL (≈ 69.8 µM).

With `Cc1ccc(/C=N/NC(=O)c2ccc(-c3nc4ccccc4[nH]3)cc2)cc1` as the molecule, how does the MIC read?
Its MIC is 12.5 µg/mL (≈ 35.3 µM).

Tested on: Salmonella typhimurium
Experiment: Antimicrobial activity against Salmonella Typhimurium by broth microdilution method
Type: functional, Salmonella enterica subsp. enterica serovar Typhimurium
Conditions: Salmonella enterica
Summary of the method: as §2

Which MIC does the source give for `O=C(N/N=C/c1ccc(Cl)cc1)c1ccc(-c2nc3ccccc3[nH]2)cc1` here?
The MIC was 6.25 µg/mL (≈ 16.7 µM).

With `O=C(N/N=C/c1ccc(Br)cc1)c1ccc(-c2nc3ccccc3[nH]2)cc1` as the molecule, how does the MIC read?
Its MIC is 12.5 µg/mL (≈ 29.8 µM).

For `O=C(N/N=C/c1ccc(F)cc1)c1ccc(-c2nc3ccccc3[nH]2)cc1`, which MIC is on record?
The MIC was 6.25 µg/mL (≈ 17.4 µM).

With `Cc1ccc(/C=N/NC(=O)c2ccc(-c3nc4ccccc4[nH]3)cc2)cc1` as the molecule, how does the MIC read?
Its MIC is 6.25 µg/mL (≈ 17.6 µM).

Tested on: Bacillus subtilis
Experiment: Antimicrobial activity against Bacillus subtilis by broth microdilution method
Type: functional
Conditions: not given
Summary of the method: as §2

With `O=C(N/N=C/c1ccc(Cl)cc1)c1ccc(-c2nc3ccccc3[nH]2)cc1` as the molecule, how does the MIC read?
The MIC was 25 µg/mL (≈ 66.7 µM).

With `O=C(N/N=C/c1ccc(Br)cc1)c1ccc(-c2nc3ccccc3[nH]2)cc1` as the molecule, how does the MIC read?
Its MIC is 25 µg/mL (≈ 59.6 µM).

With `O=C(N/N=C/c1ccc(F)cc1)c1ccc(-c2nc3ccccc3[nH]2)cc1` as the molecule, how does the MIC read?
The MIC was 25 µg/mL (≈ 69.8 µM).

For `Cc1ccc(/C=N/NC(=O)c2ccc(-c3nc4ccccc4[nH]3)cc2)cc1`, which MIC is on record?
Its MIC is 50 µg/mL (≈ 141 µM).

Tested on: Proteus vulgaris
Experiment: Antimicrobial activity against Proteus vulgaris by broth microdilution method
Type: functional
Conditions: not given
Summary of the method: as §2

With `O=C(N/N=C/c1ccc(Cl)cc1)c1ccc(-c2nc3ccccc3[nH]2)cc1` as the molecule, how does the MIC read?
The MIC was 25 µg/mL (≈ 66.7 µM).

Which MIC does the source give for `O=C(N/N=C/c1ccc(Br)cc1)c1ccc(-c2nc3ccccc3[nH]2)cc1` here?
Its MIC is 25 µg/mL (≈ 59.6 µM).

With `O=C(N/N=C/c1ccc(F)cc1)c1ccc(-c2nc3ccccc3[nH]2)cc1` as the molecule, how does the MIC read?
Its MIC is 50 µg/mL (≈ 140 µM).

For `Cc1ccc(/C=N/NC(=O)c2ccc(-c3nc4ccccc4[nH]3)cc2)cc1`, which MIC is on record?
Its MIC is 25 µg/mL (≈ 70.5 µM).

Tested on: Escherichia coli
Experiment: Antimicrobial activity against Escherichia coli 35218 by broth microdilution method
Type: functional
Conditions: not given
Summary of the method: as §2

Which MIC does the source give for `O=C(N/N=C/c1ccc(Cl)cc1)c1ccc(-c2nc3ccccc3[nH]2)cc1` here?
The MIC was 25 µg/mL (≈ 66.7 µM).

With `O=C(N/N=C/c1ccc(Br)cc1)c1ccc(-c2nc3ccccc3[nH]2)cc1` as the molecule, how does the MIC read?
Its MIC is 25 µg/mL (≈ 59.6 µM).

Which MIC does the source give for `O=C(N/N=C/c1ccc(F)cc1)c1ccc(-c2nc3ccccc3[nH]2)cc1` here?
Its MIC is 25 µg/mL (≈ 69.8 µM).

Which MIC does the source give for `Cc1ccc(/C=N/NC(=O)c2ccc(-c3nc4ccccc4[nH]3)cc2)cc1` here?
The MIC was 25 µg/mL (≈ 70.5 µM).

Tested on: Enterococcus faecalis
Experiment: Antimicrobial activity against Enterococcus faecalis by broth microdilution method
Type: functional
Conditions: not given
Summary of the method: as §2

Which MIC does the source give for `O=C(N/N=C/c1ccc(Cl)cc1)c1ccc(-c2nc3ccccc3[nH]2)cc1` here?
The MIC was 12.5 µg/mL (≈ 33.3 µM).

With `O=C(N/N=C/c1ccc(Br)cc1)c1ccc(-c2nc3ccccc3[nH]2)cc1` as the molecule, how does the MIC read?
Its MIC is 12.5 µg/mL (≈ 29.8 µM).

With `O=C(N/N=C/c1ccc(F)cc1)c1ccc(-c2nc3ccccc3[nH]2)cc1` as the molecule, how does the MIC read?
The MIC was 25 µg/mL (≈ 69.8 µM).

With `Cc1ccc(/C=N/NC(=O)c2ccc(-c3nc4ccccc4[nH]3)cc2)cc1` as the molecule, how does the MIC read?
Its MIC is 12.5 µg/mL (≈ 35.3 µM).
